Article PMC11557630 (Targeted Oncology, 2024)

Experiments:
[1] = test system: cell kill activity; details: preclinically determined; no reference given; cited from earlier work
[2] = test system: patients with relapsed extensive-stage SCLC; assay: Safety and tolerability; assay type: in vivo, human; details: part B SCLC cohort
Summary of the method: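 Oral adavosertib 200 mg once daily on days 1–3 and 8–10 of a 21-day cycle, plus continuous oral olaparib 200 mg twice daily. AEs were graded by CTCAE v4.03 and assessed by physical examination, vital signs (blood pressure, pulse, body temperature) and laboratory parameters, from enrollment through post-treatment follow-up. Safety data were summarized descriptively.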

[3] = test system: PARP inhibitor-resistant ovarian cancer; details: adavosertib monotherapy arm; cited from earlier work
[4] = test system: patients with refractory solid tumors; assay: Safety and tolerability; assay type: in vivo, human; details: for Patients with AEs causally related to adavosertib: 12 patients
Summary of the method: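 Open-label, multicenter escalation: oral adavosertib 175 mg twice daily on a 3-days-on/4-days-off schedule, plus continuous oral olaparib 200 mg twice daily, in 21-day cycles. DLTs were recorded in cycle 1, a window extendable up to 2 weeks after drug-related delays; DLT-evaluable patients received >75% of planned doses. AEs were graded by CTCAE v4.03 via examination, vital signs and laboratory tests.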

[5] = Plasma pharmacokinetics of adavosertib and olaparib, part A; assay type: in vivo, human
[6] = in combination with olaparib, cohort 4.2
[7] = in combination with olaparib, cohort 7.4
[8] = with adavosertib 175 mg bid vs olaparib alone

Structure (SMILES): C=CCn1c(=O)c2cnc(Nc3ccc(N4CCN(C)CC4)cc3)nc2n1-c1cccc(C(C)(C)O)n1 [adavosertib]
- Target adavosertib plasma concentration range for cell kill activity [1]: 0.5 to 1 µM
- AEs leading to dose reductions of adavosertib [2]: one
- AEs leading to interruptions of adavosertib [2]: three
- Clinical benefit rate [3]: 63%
- Patients with an AE leading to dose reduction of adavosertib ([4]; cohort 4.2, five patients): 35.7%
- Patients with an AE leading to dose interruption of adavosertib ([4]; cohort 4.2, seven patients): 50.0%
- Patients with an AE leading to dose interruption of adavosertib ([4]; cohort 7.4, five patients): 38.5%
- Patients with an AE leading to dose reduction of adavosertib ([4]; cohort 7.4, three patients): 23.1%
- MTD for adavosertib bid ([4]; days 1–3, 8–10/21-day cycle, plus continuous olaparib 200 mg bid (cohort 4.2)): 175 mg
- Anemia causally related to adavosertib [4, 6]: 35.7%
- Decreased appetite causally related to adavosertib [4, 6]: 50.0%
- Diarrhea causally related to adavosertib [4, 6]: 50.0%
- Fatigue causally related to adavosertib [4, 6]: 64.3%
- Nausea causally related to adavosertib [4, 6]: 50.0%
- Patients with AEs causally related to adavosertib [4, 6]: 85.7%
- Patients with serious AEs causally related to adavosertib ([4]; in combination with olaparib, cohort 4.2, three patients): 21.4%
- Anemia causally related to adavosertib [4, 7]: 38.5%
- Decreased appetite causally related to adavosertib [4, 7]: 30.8%
- Diarrhea causally related to adavosertib [4, 7]: 38.5%
- Fatigue causally related to adavosertib [4, 7]: 15.4%
- Nausea causally related to adavosertib [4, 7]: 23.1%
- Patients with AEs causally related to adavosertib [4, 7]: 92.3%
- Patients with serious AEs causally related to adavosertib ([4]; in combination with olaparib, cohort 7.4, one patient (dizziness)): 7.7%
- Patients with CTCAE grade ≥ 3 events causally related to adavosertib ([4]; in combination with olaparib, part A overall, 52 patients): 43.7%
- AEs with an outcome of death considered causally related to adavosertib ([4]; part A overall, sepsis, not a result of a DLT): one

Structure (SMILES): O=C(c1cc(Cc2n[nH]c(=O)c3ccccc23)ccc1F)N1CCN(C(=O)C2CC2)CC1 [olaparib, reference compound]
- Ratio of olaparib plus adavosertib to olaparib alone for AUC0–10 and/or Cmax ([5]; in some patients (high outliers)): exceeded 2
- Difference between exposure to olaparib in the presence of adavosertib and to olaparib alone ([5]; part A): no statistically significant difference
- Olaparib Cmin,ss compared with the IC95 in preclinical studies ([5]; part A, Supplementary Fig. 3): comparable
- Increase in olaparib AUC0–10 [5, 8]: 33%
- Increase in olaparib Cmax [5, 8]: 18%
- AEs leading to interruptions of olaparib [2]: five
- Patients with an AE leading to dose interruption of olaparib ([4]; cohort 4.2, nine patients): 64.3%
- Patients with an AE leading to dose reduction of olaparib ([4]; cohort 4.2, three patients): 21.4%
- Patients with an AE leading to dose interruption of olaparib ([4]; cohort 7.4, eight patients): 61.5%
- Patients with an AE leading to dose reduction of olaparib ([4]; cohort 7.4, three patients): 23.1%
